Experimental data from ChEMBL document CHEMBL1124743, “Development of a novel series of (2-quinolinylmethoxy)phenyl-containing compounds as high-affinity leukotriene receptor antagonists. 1. Initial structure-activity relationships” (J Med Chem, 1990).
Active and inactive are the calls of the source. The rule behind the calls is not given here.

Experiments:
[1] = target: T1, Cysteinyl leukotriene receptor 1 (Cavia porcellus, UniProt Q2NNR5); test: Binding affinity against Cysteinyl leukotriene D4 receptor from guinea pig lung was determined using [3H]LTD4 (0.2 nM)
T1 sequence (Q2NNR5 whole entry): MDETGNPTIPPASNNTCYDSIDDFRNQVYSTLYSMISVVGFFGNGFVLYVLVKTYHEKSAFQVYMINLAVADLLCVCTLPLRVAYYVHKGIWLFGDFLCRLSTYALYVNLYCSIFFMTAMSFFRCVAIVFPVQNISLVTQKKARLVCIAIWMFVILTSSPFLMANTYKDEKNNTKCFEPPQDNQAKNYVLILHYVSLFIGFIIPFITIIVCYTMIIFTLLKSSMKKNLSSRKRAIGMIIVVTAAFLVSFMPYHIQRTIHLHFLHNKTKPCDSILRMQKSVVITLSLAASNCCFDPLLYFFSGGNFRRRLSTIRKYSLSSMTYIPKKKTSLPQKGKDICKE
In short: (§1)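 Membranes from guinea pig lung were incubated with 0.2 nM [3H]LTD4. Ki was derived from an IC50 read graphically, using at least four compound concentrations run in duplicate. Single-concentration values are % inhibition of specific binding at the stated concentration. Results are mean ± SEM with N separate experiments.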

[2] = target: Cysteinyl leukotriene receptor (Cavia porcellus); test: Inhibition of the spasmogenic activity of LTD4 in guinea pig parenchymal strips.
Cavia porcellus [3] = test: Oral activity expressed as percent inhibition in LTD4-induced wheal assay in guinea pig at 18 mg/kg
Cavia porcellus [4] = species: Cavia porcellus; test: Oral activity expressed as percent inhibition in leukotriene mediated anaphylaxis assay in guinea pig at 60 uM; type: functional; settings: in the assay text read “60 mg/kg” for “60 uM”
In short: (§2)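 Immunized guinea pigs were pretreated with pyrilamine, propranolol and indomethacin, given compound orally, then challenged with aerosolized ovalbumin. Mortality was the end point. ED50 was determined graphically from at least three doses with at least six animals per dose. Other values are % inhibition at the indicated mg/kg dose.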

[5] = target: T2, Cysteinyl leukotriene receptor 1 (Cavia porcellus) (UniProt Q2NNR5); test: Binding affinity at 10 uM against Cysteinyl leukotriene D4 receptor from guinea pig lung by [3H]LTD4 (0.2 nM) displacement.; in short: as §1
T2 sequence (whole entry): T1 sequence (Q2NNR5 whole entry)

[6] = tested on: Cysteinyl leukotriene receptor (Cavia porcellus); test: inhibition of the spasmogenic activity of LTD4 in guinea pig parenchymal strips at 10 uM.
Cavia porcellus [7] = species: Cavia porcellus; test: Oral activity expressed as percent inhibition in leukotriene mediated anaphylaxis assay in guinea pig at 30 uM; type: functional; settings: in the assay text read “30 mg/kg” for “30 uM”; in short: as §2
Cavia porcellus [8] = species: Cavia porcellus; test: Oral activity expressed as effective dose in LTD4-induced wheal assay in guinea pig; type: functional
In short: (§3)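 Guinea pigs received compound orally 60 min before intradermal LTD4 challenge, and wheal formation was scored. ED50 came from linear regression over at least three doses, with at least five animals per point. Other values are % inhibition at the indicated mg/kg dose.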

Cavia porcellus [9] = species: Cavia porcellus; test: Oral activity expressed as effective dose in leukotriene mediated anaphylaxis assay in guinea pig; type: functional; in short: as §2
[10] = tested on: Arachidonate 5-lipoxygenase (Cavia porcellus); test: Percent inhibition against 5-lipoxygenase from guinea pig polymorphonuclear […]; settings: concentration not given here
Cavia porcellus [11] = species: Cavia porcellus; test: Compound was evaluated for its effect on LTC4 induced contractions of guinea pig peripheral lung strips; type: functional
In short: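 Guinea pig lung parenchymal strips were suspended in a tissue bath and contracted with 0.2 nM LTC4. IC50 was determined graphically from at least four concentrations. Results are mean ± SEM with N separate experiments, or % inhibition at the stated concentration.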

Cavia porcellus [12] = species: Cavia porcellus; test: Compound was evaluated for its effect on histamine induced contractions of guinea pig peripheral lung strips; No significant effect up to 50 uM; type: functional
[13] = target: T1, Cysteinyl leukotriene receptor 1; test: Compound was evaluated for inhibition against binding of [3H]LTD4 to Cysteinyl leukotriene D4 receptor; in short: as §1
Cavia porcellus [14] = species: Cavia porcellus; test: Compound was evaluated for its effect on PGF2-alpha induced contractions of guinea pig peripheral lung strips; No significant effect up to 50 uM; type: functional
Cavia porcellus [15] = test: Effective dose to antagonize antigen induced bronchoconstrictive response (intraduodenal administration); type: functional
In short: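 Actively sensitized guinea pigs were pretreated with indomethacin, pyrilamine and propranolol, then given compound intraduodenally and challenged with iv ovalbumin. Inhibition of bronchoconstriction was measured. ED50 is reported with 95% CI.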

Cavia porcellus [16] = species: Cavia porcellus; test: Compound was evaluated for its effect on LTE4 induced contractions of guinea pig peripheral lung strips; type: functional
Cavia porcellus [17] = species: Cavia porcellus; test: Half life was determined; settings: guinea pig
Cavia porcellus [18] = species: Cavia porcellus; test: Compound was evaluated for its effect on methacholine induced contractions of guinea pig peripheral lung strips; No significant effect up to 50 uM; type: functional
Cavia porcellus [19] = test: Effective dose to antagonize bronchoconstrictive response of LTD4 at 0.8 ug/kg (i.v.); type: functional; settings: Lung, iv
Cavia porcellus [20] = species: Cavia porcellus; test: Compound was evaluated for its effect on LTD4 induced contractions of guinea pig peripheral lung strips; type: functional
[21] = target: T2, Cysteinyl leukotriene receptor 1 (Cavia porcellus); test: Binding affinity against Cysteinyl leukotriene D4 receptor from guinea pig lung was determined using [3H]LTD4 (0.2 nM) at compound concentration of 1 uM; in short: as §1
Cavia porcellus [22] = species: Cavia porcellus; test: Ability to inhibit the spasmogenic activity of LTD4 in guinea pig parenchymal strips at 10 uM; type: functional
Cavia porcellus [23] = species: Cavia porcellus; test: Oral activity expressed as percent inhibition in LTD4-induced wheal assay in guinea pig at 10 uM; type: functional; settings: in the assay text read “at 10 mg/kg” for “at 10 uM”; in short: as §3
Cavia porcellus [24] = species: Cavia porcellus; test: Ability to inhibit the spasmogenic activity of LTC4 in guinea pig parenchymal strips at 1 uM
Cavia porcellus [25] = species: Cavia porcellus; test: Oral activity expressed as percent inhibition in LTD4-induced wheal assay in guinea pig at 9 uM; type: functional; settings: in the assay text read “at 9 mg/kg” for “at 9 uM”; in short: as §3

Ki [1] [nM]	IC50 [2] [nM]	inhibition [5] [%]	inhibition [6] [%]	Compound	also measured
275	1000	–	–	c1ccc2nc(COc3ccc(Cc4nnn[nH]4)cc3)ccc2c1	–
1200	–	–	–	c1ccc2nc(COCc3ccc(OCCCc4nnn[nH]4)cc3)ccc2c1	–
–	–	33	43	O=C(Nc1ccc2ccccc2n1)c1ccc(OCCCc2nnn[nH]2)cc1	–
42	79	–	–	c1cc(OCCCc2nnn[nH]2)cc(OCc2ccc3ccccc3n2)c1	inhibition [10]: 9%; Kb (Cavia porcellus [11]): ~90 nM; Activity (Cavia porcellus [12]): inactive; Ki [13]: 42 nM; Activity (Cavia porcellus [14]): inactive; ED50 (Cavia porcellus [9]): 16 mg/kg; ED50 (Cavia porcellus [15]): 2.5 mg/kg; Kb (Cavia porcellus [16]): ~90 nM; half-life (Cavia porcellus [17]): ~4 h; Activity (Cavia porcellus [18]): inactive; ED50 (Cavia porcellus [19]): 1.1 mg/kg; Kb (Cavia porcellus [20]): ~90 nM; ED50 (Cavia porcellus [8]): 6.9 mg/kg
–	–	18	-3	O=C(NCc1ccc2ccccc2n1)c1ccc(OCCCc2nnn[nH]2)cc1	–
540	–	–	–	c1ccc2nc(CSc3ccc(OCCCc4nnn[nH]4)cc3)ccc2c1	–
69	250	–	–	c1ccc2nc(COc3ccc(OCCCc4nnn[nH]4)cc3)ccc2c1	ED50 (Cavia porcellus [9]): 50 mg/kg; half-life (Cavia porcellus [17]): ~4 h; ED50 (Cavia porcellus [8]): 7 mg/kg
160	280	–	–	c1ccc2nc(COc3ccc(CCc4nnn[nH]4)cc3)ccc2c1	–
75	120	–	–	c1cc(OCCCCc2nnn[nH]2)cc(OCc2ccc3ccccc3n2)c1	Inhibition (Cavia porcellus [9]): 64%
–	–	25	4	O=C(Nc1ccc(OCCCc2nnn[nH]2)cc1)c1ccc2ccccc2n1	–
170	–	–	–	Cc1cc(OCc2ccc3ccccc3n2)ccc1OCCCc1nnn[nH]1	–
31	25	–	–	c1ccc2nc(COc3ccc(SCCCc4nnn[nH]4)cc3)ccc2c1	Inhibition (Cavia porcellus [23]): 23%
3300	–	–	–	c1ccc(OCc2ccc3ccccc3n2)c(OCCCc2nnn[nH]2)c1	–

Continued, molecule first:

Compound	Ki [1] [nM]	IC50 [2] [nM]	inhibition [5] [%]	inhibition [6] [%]	also measured
CCc1ccc(OCc2ccc3ccccc3n2)cc1OCCCc1nnn[nH]1	240	250	–	–	–
c1cc(OCc2ccc3ccccc3n2)cc(OCc2nn[nH]n2)c1	85	140	–	–	Inhibition (Cavia porcellus [3]): 18%; Inhibition (Cavia porcellus [4]): 67%
c1ccc(COc2ccc(OCCCc3nnn[nH]3)cc2OCc2ccc3ccccc3n2)cc1	–	–	57	44	–
c1ccc2c(c1)CCC(COc1ccc(OCCCc3nnn[nH]3)cc1)N2 (stereo not given)	–	–	–	22	–
c1ccc(-c2cccc(COc3ccc(OCCCc4nnn[nH]4)cc3)n2)cc1	–	–	48	50	–
c1ccc2[nH]c(COc3ccc(OCCCc4nnn[nH]4)cc3)nc2c1	–	–	28	42	–
c1ccc(OCc2ccc3ccccc3n2)cc1	1000	–	–	–	–
O=C(O)CCCOc1ccc(OCc2ccc3ccccc3n2)cc1	1200	800	–	–	–
c1ccc2nc(COc3ccc(OCCCc4nnn[nH]4)cc3)ncc2c1	500	–	–	75	–
CCOC(=O)CCCOc1cccc(OCc2ccc3ccccc3n2)c1	160	600	–	–	Inhibition (Cavia porcellus [7]): 83%; ED50 (Cavia porcellus [8]): 15 mg/kg
c1cc(OCc2ccc3ccccc3n2)cc(-c2nn[nH]n2)c1	115	200	–	–	ED50 (Cavia porcellus [9]): 145 mg/kg
c1ccc(-c2ccc(COc3cccc(OCCCc4nnn[nH]4)c3)nc2)cc1	–	–	58	22	–
CCCCCC(O)c1cccc(OCc2ccc3ccccc3n2)c1 (stereo not given) [REV-5901]	1500	–	–	–	–
c1cc(OCCCc2nnn[nH]2)cc(OCc2cnc3ccccc3c2)c1	–	–	15	-10	–
CCOC(=O)c1ccc(COc2ccc(OCCCc3nnn[nH]3)cc2)nc1	–	–	35	41	–
c1ccc2sc(COc3ccc(OCCCc4nnn[nH]4)cc3)nc2c1	240	–	–	59	–
c1ccc2sc(COc3ccc(OCCCc4nnn[nH]4)cc3)cc2c1	–	–	9	36	–
c1ccc(COc2cccc(OCCCc3nnn[nH]3)c2)cc1	–	–	12	9	–
c1ccc2c(COc3ccc(OCCCc4nnn[nH]4)cc3)nccc2c1	–	–	–	–	inhibition [21]: 7%
c1cc(OCCCc2nnn[nH]2)cc(OCc2cc3ccccc3cn2)c1	–	–	45	–	inhibition at 10 µM (Cavia porcellus [22]): 68%
O=C(O)CCCOc1cccc(OCc2ccc3ccccc3n2)c1	–	–	–	–	ED50 (Cavia porcellus [9]): 20 mg/kg; ED50 (Cavia porcellus [8]): 7.2 mg/kg
c1ccc2nc(COc3ccc(CCCCc4nnn[nH]4)cc3)ccc2c1	–	–	–	–	Inhibition (Cavia porcellus [23]): 35%
Cc1cc(OCCCc2nnn[nH]2)cc(OCc2ccc3ccccc3n2)c1	640	–	–	–	inhibition at 1 µM (Cavia porcellus [24]): 20%
c1ccc(Oc2cccc(COc3cccc(OCCCc4nnn[nH]4)c3)n2)cc1	–	–	48	9	–
c1cc(OCCCc2nnn[nH]2)cc(OCc2ccc3ccccc3c2)c1	–	–	0	12	–
c1ccc(COc2cccc(OCCCc3nnn[nH]3)c2)nc1	–	–	10	18	–
O=C(CCCOc1ccc(OCc2ccc3ccccc3n2)cc1)NS(=O)(=O)c1ccccc1	31	19	–	–	Inhibition (Cavia porcellus [4]): 64%; Inhibition (Cavia porcellus [25]): 24%
O=C(O)c1ccc(COc2ccc(OCCCc3nnn[nH]3)cc2)nc1	–	–	30	22	–
CCOC(=O)CCCOc1ccc(OCc2ccc3ccccc3n2)cc1	500	2000	–	–	–
